The values that follow come from article PMC8458670 (Slas Discovery, 2022).

The Kd is the concentration at which binding is half-saturated. A lower Kd goes with a tighter complex. As a reminder, the IC50 is the point on the concentration scale where inhibition reaches its midpoint. A low value points to greater potency.

Experiment [1] addresses nsp14 (amino acids 1-527) (Severe acute respiratory syndrome coronavirus 2, UniProt P0DTD1). In words: Surface plasmon resonance binding to biotinylated nsp14. Details: species or system SARS-CoV-2. The essentials:
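SPR used N-terminally biotinylated nsp14 (aa 1–527) coupled on a CM5 chip, with C-terminally biotinylated SETD3 (aa 1–605) as control. Test compounds were injected at five concentrations (0.6–50 µM, or 0.06–5 µM for some) at 50 µL/min. Running buffer was HBS-EP Plus (10 mM HEPES pH 7.4, 150 mM NaCl, 2 mM EDTA, 0.005% Tween-20) with 0.5% DMSO. Contact time was 60 s and dissociation 120 s, with blank-buffer and DMSO (0.4–0.6%) corrections.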
Background: Surface plasmon resonance follows binding to a sensor surface in real time, without labels.

The next experiment deals with SARS-CoV-2 nsp14 (Severe acute respiratory syndrome coronavirus 2, UniProt P0DTD1). In words: Radiometric nsp14 MTase activity assay. The experiment is classed as biochemical.

With `Nc1ncnc2c1ncn2[C@@H]1O[C@H](CSCC[C@H](N)C(=O)O)[C@@H](O)[C@H]1O` [SAH, S-Adenosylhomocysteine], binding in experiment [1] was put at a Kd of 140 nM. Also, the IC50 against SARS-CoV-2 nsp14 amounted to 130 ± 30 nM.
